{
  "source": "ChEMBL document CHEMBL5107952",
  "about": "“Synthesis of low-molecular weight fucoidan derivatives and their binding abilities to SARS-CoV-2 spike proteins” (RSC Med Chem, 2021)",
  "type_in_all_cases": "cell-based, Severe acute respiratory syndrome coronavirus 2",
  "key": {"[1]": {"test": "(§1) Competitive inhibition of biotinylated heparin binding to His-tagged SARS-COV-2 P.1 variant recombinant spike glycoprotein L18F/T20N/P26S/D138Y/R190S/K417T/E484K/N501Y/H655Y/T1027I mutant expressed in Expi293F cells incubated for 300 sec by biolayer interferometry streptavidin sensor based assay", "in_short": "(§2)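 Same heparin-competition BLI format with variant S proteins (B.1.1.7, B.1.351, P.1). Biotinylated heparin sat on streptavidin sensors, and S protein (1 μM) was in TBS (20 mM Tris, pH 7.4, 0.02% BSA). Bound (%) was read from the BLI signal. IC50 was fitted and converted to Ki via Cheng–Prusoff.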"}, "[2]": {"test": "Competitive inhibition of biotinylated heparin binding to His-tagged SARS-COV-2 B.1.351 variant recombinant spike glycoprotein D80A/D215G/K417N/E484K/N501Y/D614G/A701V mutant expressed in Expi293F cells assessed as inhibition constant incubated for 120 sec by biolayer interferometry streptavidin sensor based assay", "in_short": "as §2"}, "[3]": {"test": "(§3) Competitive inhibition of biotinylated heparin binding to His-tagged SARS-COV-2 B.1.1.7 variant recombinant spike glycoprotein del69-70/del144/N501Y/A570D/D614G/P681H/T716I/S982A/D1118H mutant expressed in Expi293F cells incubated for 120 sec by biolayer interferometry streptavidin sensor based assay", "in_short": "as §2"}, "[4]": {"test": "Competitive inhibition of biotinylated heparin binding to His-tagged SARS-COV-2 B.1.351 variant recombinant spike glycoprotein D80A/D215G/K417N/E484K/N501Y/D614G/A701V mutant expressed in Expi293F cells incubated for 120 sec by biolayer interferometry streptavidin sensor based assay", "in_short": "as §2"}, "[5]": {"test": "as §1, with “cells assessed as inhibition constant” for “cells”", "in_short": "as §2"}, "[6]": {"test": "as §3, with “cells assessed as inhibition constant” for “cells”", "in_short": "as §2"}},
  "data": [
    {"smiles": "CCCCCCCCO[C@H]1O[C@@H](C)[C@@H](O[C@@H]2O[C@@H](C)[C@@H](O[C@@H]3O[C@@H](C)[C@@H](O[C@@H]4O[C@@H](C)[C@@H](OS(=O)(=O)O)[C@@H](OS(=O)(=O)O)[C@@H]4OS(=O)(=O)O)[C@@H](OS(=O)(=O)O)[C@@H]3OS(=O)(=O)O)[C@@H](OS(=O)(=O)O)[C@@H]2OS(=O)(=O)O)[C@@H](OS(=O)(=O)O)[C@@H]1OS(=O)(=O)O", "values": [
      {"measurement": "IC50", "setting": "[1]", "value": 65.6, "unit": "µM"},
      {"measurement": "Ki", "setting": "[2]", "value": 6.67, "unit": "µM"},
      {"measurement": "IC50", "setting": "[3]", "value": 35, "unit": "µM"},
      {"measurement": "IC50", "setting": "[4]", "value": 85.9, "unit": "µM"},
      {"measurement": "Ki", "setting": "[5]", "value": 6.98, "unit": "µM"},
      {"measurement": "Ki", "setting": "[6]", "value": 10.1, "unit": "µM"}
    ]}
  ]
}
